The entries come from a sample that favours hits as a whole.
PTEN del growth: suppresses growth of cells with PTEN deletion; hit rate 1.2% among 140,000; HCT116 PTEN-null viability, CellTiter-Glo, 60 h; hits give low values; AID 827; viability, % at 10 µM;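 active means viability at or below a set limit, 4 SD under the median of all tested compounds, cut at about 3.7% in these data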;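 further: PTEN knockout HCT116 line with beta catenin targeted HCT116 as companion control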
H69AR inhibit: blocks growth of human H69AR lung tumor cells. viability, % at 10 µM. H69AR lung tumor viability, ATP luminescence, 72 h; hits give low values. AID 598. hit rate 6% among 85,000;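 active means viability at or below 40%; inactive means viability above 40%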;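 further: multidrug resistant small cell line overexpressing MRP-1 efflux transporter; 100% = mean luminescence of untreated control wells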
bCat KO growth: beta-catenin-lacking colon tumor cell growth suppression; HCT116 beta-catenin knockout viability, CellTiter-Glo, 60 h; hits give low values; viability, % at 10 µM; hit rate 1.5% among 140,000;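 active means viability at or under a set limit, the compound median less 4 SD, cut at about 6% in these data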;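 further: 0% = Hyamine 1622 control at 20 µM and 100% = untreated cell control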
HUVEC prolif 384: human endothelial cell proliferation inhibition; HUVEC proliferation, CellTiter-Glo luminescence, 72 h; hits give low values; viability, % at 10 µM (by protocol); hit rate 1.1% among 86,000; AID 648;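 active means viability at or below 30%; inactive means viability above 30%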;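 further: 100% = median luminescence of DMSO-only cell control wells on each plate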
Fibroblast inh: blocks proliferation of human lung fibroblasts | AID 719 | LL 47 human lung fibroblast viability, ATP luminescence; hits give low values | hit rate 1.1% among 85,000 | viability, % at 10 µM;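 active means viability at or below 50% in the single dose screen; inactive means viability above 50%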;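 further: compound exposure lasted 72 h before the ATP readout; 100% = median luminescence of untreated cell-only wells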
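Material: Human LL 47 lung fibroblast cells | Input: 1,150 cells/well | Buffer or medium: IMEM plus 15% FBS | Compound dosing: 0.1% DMSO in all compound wells | Times: Overnight cell rest, 72 h compound treatment at 37 °C | Signal: CellTiter-Glo luminescence measuring cellular ATP | Measure: % viability versus median cells-only luminescence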
The depositor's hits bear a star; / = no result shown.

SMILES	PTEN del growth	H69AR inhibit	bCat KO growth	HUVEC prolif 384	Fibroblast inh
COC(=O)C1=C(C)NC(C)=C(C(=O)OC)C1c1cc2ccc(C)cc2[nH]c1=O	79	20*	83	69	79
CCOc1ccc(C(=O)C(CCC(CN(C)C)C(=O)c2ccc(OCC)cc2)CN(C)C)cc1 (stereo not drawn)	1.3*	/	1.1*	/	/
CCc1ccc2ncc(S(=O)(=O)c3ccc(C)c(C)c3)c(N3CCCC3)c2c1	58	/	58	/	/
Cc1nn(CC(O)Cn2c3c(c4ccccc42)CCN(C)C3=O)c(C)c1Br (stereo not drawn)	69	38*	79	83	98
Cc1ccnc(NS(=O)(=O)c2ccc(NC(=O)c3cncc(Br)c3)cc2)n1	105	/	94	/	/
CCOc1ccc(NC(=O)c2cnc3scc(C)n3c2=O)cc1	/	92	/	96	108
Cc1cc(F)ccc1S(=O)(=O)Nc1ccccc1C(=O)Nc1ccccc1-c1nc2ccccc2[nH]1	4	/	3.7*	/	/
CC(C)(C)c1cc(C(c2cccnc2)N2CCN(CCO)CC2)cc(C(C)(C)C)c1O (stereo not drawn)	1.7*	2.2*	1.7*	2.2*	2.8*
O=C(NCc1cccnc1)c1sc2cc(Cl)ccc2c1Cl	61	/	41	/	/
CCOC(=O)c1nnn(-c2nonc2-c2ccccc2)c1C	84	87	86	105	107
O=C1NC(c2ccc3c(c2)OCO3)Oc2ccccc21 (stereo not drawn)	91	95	101	96	95
CN1CCN(C(=O)/C=C\C(=O)O)CC1	102	/	97	/	/
N#CC1=C(N)Oc2n[nH]c(-c3ccccc3)c2C1c1ccsc1 (stereo not drawn)	97	84	94	76	96
O=c1cc(-c2ccccc2)nc2n1Cc1ccccc1-2	101	79	78	86	108
Fc1ccccc1CSc1nnc(Cn2cnc3ccccc32)n1-c1ccccc1	89	90	93	87	97
CCn1c(=NC(=O)CSC(C)=O)sc2cc(F)ccc21	95	28*	96	53	97
CC(C)(C)C(=O)Nc1cccc(C(=O)c2cccc(NC(=O)C(C)(C)C)c2)c1	91	63	100	105	99
Nc1c(S(=O)(=O)c2cccs2)c2nc3ccccc3nc2n1/N=C/c1cccc(O)c1	2.2*	4.0*	2.7*	4.9*	56
Clc1cccc(-c2cc3nc4c(c(N5CCNCC5)n3n2)CCCC4)c1	1.0*	1.9*	1.5*	1.1*	1.9*
CC(=O)C1(C)OC(N)=C(C#N)C(c2ccccc2)C1(C#N)C#N (stereo not drawn)	101	38*	89	98	94
Cn1c(C(C#N)C(=O)Cc2cccc3ccccc23)nc2ccccc21 (stereo not drawn)	83	63	82	73	75
Cc1ccc2c(CN3CCN(S(=O)(=O)c4ccc5c(c4)OCCO5)CC3)cc(=O)oc2c1C	39	76	41	103	/
Cn1cc(C(=O)c2ccc(Cl)cc2Cl)cc1C(=O)N/N=C(\N)COc1ccc(F)cc1	18	25*	23	86	82
COc1cc(CNC2CCCC2)cc(Cl)c1OCc1ccccc1F	1.1*	/	1.1*	/	/
CC(=O)N1CCc2c(sc(NC(=O)c3ccc4c(c3)OCCO4)c2C#N)C1	29	24*	24	63	55
SMILES	PTEN del growth	H69AR inhibit	bCat KO growth	HUVEC prolif 384	Fibroblast inh
Cc1ccc(Nc2cc(C)nc(NCc3ccccc3)n2)cc1	1.0*	/	1.0*	/	/
Cc1cc(C)cc(-n2nnnc2SCC(=O)Nc2nc(-c3ccc(Cl)cc3)cs2)c1	64	/	60	/	/
CCN(CC)c1ccc(/C=N/NC(=O)c2cccc(S(=O)(=O)Nc3ccccc3OC)c2)c(O)c1	10	/	5.3*	/	/
CCCn1c(=N)n(CC(O)COc2cccc(C)c2)c2ccccc21 (stereo not drawn)	3.2*	45	2.6*	87	84
O=C(Nc1nc2ccccc2n1CCN1CCCCC1)C1CCCCC1	56	31*	43	107	87
CCOC(=O)CS(=O)(=O)c1nc(-c2ccc(F)cc2)cc(C(F)(F)F)n1	95	4.4*	101	24*	2.9*
N#CC1=C(N)N(c2ccccc2)C(c2cccc([N+](=O)[O-])c2)C1(C#N)C#N (stereo not drawn)	89	10*	93	87	90
N#Cc1nc(-c2ccccc2F)oc1NCc1cccc2c1OCO2	92	88	100	110	101
CCn1c(C)nc2cc(C(=O)n3cc(C(=O)c4cc(F)ccc4O)cn3)ccc21	/	100	/	89	93
Cc1cc2oc(=O)cc(CN3CCN(C/C=C/c4ccccc4)CC3)c2cc1O	2.8*	/	2.3*	/	/
Cc1ccc(OCCn2cc(/C(N)=N/O)c3ccccc32)cc1C	73	35*	71	88	89
O=C(CSc1nc(-c2ccccc2)c(-c2ccccc2)[nH]1)NCc1ccco1	35	92	42	46	83
CC1C2CC(C(CN(C)C)/C2=N/O)C1(C)C (stereo not drawn)	107	101	90	99	112
Cc1cc2nnc(SCC(=O)NCc3cccs3)n2c2ccccc12	30	24*	31	55	58
Cc1cc(Cl)ccc1OCCCC(=O)N1CCN(C)CC1	79	83	76	98	89
CCCCCCCCNC(C)C(O)c1ccc(SC(C)C)cc1 (stereo not drawn)	1.3*	1.7*	1.6*	2.6*	4.0*
COc1ccc(-n2ncc3c(N4CCN(c5cccc(C)c5C)CC4)ncnc32)cc1	/	7.1*	/	18*	24*
Cc1cc(C)c2nc(NNC(=O)c3ccc(S(=O)(=O)N4CC(C)CC(C)C4)cc3)sc2c1 (stereo not drawn)	12	/	9	/	/
CSc1nnc2n(-c3ccc(C)cc3)c(=O)c3c4c(sc3n12)COC(C(C)C)C4 (stereo not drawn)	11	36*	6	61	37*
CC(C)N1CC(O)=C(c2nc3ccccc3c(=O)[nH]2)C1=N	79	93	82	87	99
CN(C)c1ccc(C=Nc2cnn(C)c2C(N)=O)cc1	92	86	97	89	104
CCOc1cc(/C=C2\CCC/C(=C\c3cc(Cl)c(O)c(OCC)c3)C2=O)cc(Cl)c1O	1.7*	/	2.0*	/	/
CCC(=O)Nc1cccc(NC(=O)CSc2nnc(C3CC3)n2C)c1	95	101	93	96	97
O=C(NN1CCOCC1)c1cc(-c2cccs2)nc2ccccc12	94	/	92	/	/
O=C1CC(c2ccccc2)CC2=C1CN(C1CCCCC1)CN2 (stereo not drawn)	32	23*	29	71	70
CCN1CCN(c2ncc(C(=O)N3CCN(c4ccccc4OC)CC3)c3ccccc23)CC1	/	89	/	93	105
CN1CCN(CCOC2Cc3ccccc3Sc3ccc(Cl)cc32)CC1 (stereo not drawn)	33	/	29	/	/
COc1cc(C2C(C(C)=O)=C(O)C(=O)N2CCN2CCOCC2)ccc1O (stereo not drawn)	99	100	99	97	101
O=C(OCC(=O)N1CCN(C(=O)c2ccco2)CC1)c1ccccc1C(=O)c1ccccc1	103	83	104	100	95

High-throughput results: PubChem, SRMLSC
